Data published in ChEMBL document CHEMBL1147097, “Trioxaquines are new antimalarial agents active on all erythrocytic forms, including gametocytes” (Antimicrob Agents Chemother, 2007).

Tests used:
[1] = test system: Plasmodium vinckei petteri; experiment: Antimalarial activity against Plasmodium vinckei petteri infected intraperitoneally dosed Swiss Albino mice (Mus musculus); type: functional
How it was run: (§1)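 Four-day suppressive test: groups of five female Swiss albino mice infected i.p. on day 0 with 2 × 10^7 parasitized red cells, then dosed once daily for 4 days (i.p., p.o. or s.c.; DMSO vehicle, chloroquine in 0.9% NaCl). Parasitemia read on day 4 vs untreated controls; ED50/ED90 as % growth inhibition; CD50/CD90 = cure (no parasites at 60 days).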

Plasmodium falciparum [2] = experiment: Antimalarial activity against chloroquine-resistant Plasmodium falciparum FcM29; type: functional, organism-based
How it was run: (§2)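 Asexual P. falciparum grown in culture at 37°C under 5% CO2 and exposed to drug dilutions for 48 h. Growth inhibition measured by radioactive micromethod. IC50 read graphically from concentration vs % growth inhibition; mean of at least three independent experiments.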

Plasmodium falciparum [3] = experiment: Antimalarial activity against chloroquine-sensitive Plasmodium falciparum F32; type: functional, organism-based; how it was run: as §2
Plasmodium falciparum [4] = experiment: Antimalarial activity against chloroquine-resistant Plasmodium falciparum FcB1; type: functional, organism-based; how it was run: as §2
[5] = test system: Plasmodium vinckei petteri; experiment: Antimalarial activity against Plasmodium vinckei petteri infected subcutaneously dosed Swiss Albino mice (Mus musculus); type: functional; conditions: for ED50 / ED90: Plasmodium vinckei, sc; how it was run: as §1
Mus musculus [6] = experiment: Toxicity against intraperitoneally dosed Swiss mouse; type: organism-based; conditions: in vivo, ip
How it was run: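 Acute toxicity: noninfected Swiss mice (two to five per dose) given a single i.p. injection. LD50 is the dose killing 50% of mice within 60 days.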

[7] = test system: Plasmodium vinckei petteri; experiment: Antimalarial activity against Plasmodium vinckei petteri infected orally dosed Swiss Albino mice (Mus musculus); type: functional; conditions: for ED50 / ED90: Plasmodium vinckei, po; how it was run: as §1
Mus musculus [8] = experiment: Toxicity against Plasmodium vinckei petteri infected mice (Mus musculus) at 25 mg/kg, intraperitoneally after 4 days; type: organism-based; parameters: dose 25 mg/kg, route intraperitoneal; conditions: in vivo, ip, 96 h
How it was run: (§3)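 Subacute toxicity: P. vinckei petteri-infected mice dosed on four consecutive days (day 0–3) at 10, 25 or 50 mg/kg/day p.o., i.p. or s.c. Five mice per dose and route.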

Mus musculus [9] = experiment: Toxicity against Plasmodium vinckei petteri infected mice (Mus musculus) at 50 mg/kg, perorally after 4 days; type: organism-based; parameters: dose 50 mg/kg, route oral; conditions: in vivo, po, 96 h; how it was run: as §3
Plasmodium falciparum [10] = experiment: Antimalarial activity against chloroquine-resistant Plasmodium falciparum W2 gametocytes (stage 2 & 3); type: functional, organism-based
How it was run: (§4)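 W2 gametocyte cultures treated with 50 mM N-acetyl-D-glucosamine for 3 or 5 days to remove asexual forms. Young (7-day) or old (13-day) cultures exposed to drug dilutions for 48 h. Giemsa thin films made and gametocytes counted per 6,000–10,000 erythrocytes. Mean of three independent experiments.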

Plasmodium falciparum [11] = experiment: Antimalarial activity against chloroquine-resistant Plasmodium falciparum W2 asexual […]; type: functional, organism-based
Plasmodium falciparum [12] = experiment: Antimalarial activity against chloroquine-resistant Plasmodium falciparum W2 gametocytes (stage 4 & 5); type: functional, organism-based; how it was run: as §4
[13] = Cytotoxicity against human HCT cells assessed as [3H]thymidine incorporation; type: cell-based
How it was run: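 HCT human colorectal tumour cells grown with 10% fetal calf serum and harvested with 0.05% trypsin-EDTA. Plated at 15 × 10^3 cells/well with drug dilutions.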

Plasmodium falciparum [14] = experiment: Growth inhibition after 6 hrs in chloroquine-resistant Plasmodium falciparum FcB1; type: functional, organism-based; conditions: FcB1, 6 h
How it was run: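 Plasmion-synchronized FcB1 parasites plated at ring stage and exposed to drug during successive 6-h windows of the erythrocytic cycle (one plate per period). Artemisinin tested at 7, 14, 28 nM; chloroquine at 120, 163, 232 nM; trioxaquine at 11.5, 23, 46 nM. Dilutions prepared daily.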

[15] = test system: Plasmodium yoelii nigeriensis; experiment: Antimalarial activity against Plasmodium yoelii nigeriensis infected subcutaneously dosed mice (Mus musculus); type: functional; conditions: for ED50 / ED90: Plasmodium yoelii, sc
How it was run: (§5)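 Four-day suppressive test with P. yoelii nigeriensis: infected mice given drug once daily for four consecutive days p.o. or s.c. (DMSO vehicle, chloroquine in 0.9% NaCl). Parasitemia compared with untreated controls. Cure was defined as no parasites detected after 60 days, with CD50 taken as the dose curing 50% of mice.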

Plasmodium falciparum [16] = experiment: Antimalarial activity against chloroquine-sensitive Plasmodium falciparum Nigeria; type: functional, organism-based, Nigerian; how it was run: as §2
[17] = test system: Plasmodium yoelii nigeriensis; experiment: Antimalarial activity against Plasmodium yoelii nigeriensis infected mice (Mus musculus) by oral dose; type: functional; how it was run: as §5
[18] = Ratio of IC50 for HCT cells to IC50 for Plasmodium falciparum; type: functional
[19] = Plasmodium vinckei, ip, read-out: ED50
[20] = Plasmodium vinckei, ip, read-out: ED90

Compound `CC(C)C1=C[C@H]2OC3(CCC(NCCNc4ccnc5cc(Cl)ccc45)CC3)OO[C@@]2(C)CC1.O=C(O)CC(O)(CC(=O)O)C(=O)O` (stereo in doubt; form 10) has a CD50 [1] of 7 mg/kg/day, an ED50 [1] of 7 mg/kg/day and an ED90 [1] of 2.5 mg/kg/day.

`CC(C)C1=C[C@H]2OC3(CCC(NCCNc4ccnc5cc(Cl)ccc45)CC3)OO[C@@]2(C)CC1` (stereo in doubt; form 8) [TRIOXAQUINE 3] gave an IC50 (Plasmodium falciparum [2]) of 12 nM, an IC50 (Plasmodium falciparum [3]) of 11 nM and an IC50 (Plasmodium falciparum [4]) of 8 nM.

Work on `CC(C)C1=C[C@H]2OC3(CCC(NCCNc4ccnc5cc(Cl)ccc45)CC3)OO[C@@]2(C)CC1.O=[N+]([O-])O` (stereo not given in full) yielded a CD50 [5] of 3 mg/kg/day, a CD90 [5] of 8 mg/kg/day and an ED50 [5] of 2 mg/kg/day. It also gave an ED90 [5] of 6 mg/kg/day, an IC50 (Plasmodium falciparum [2]) of 16 nM and an LD50 (Mus musculus [6]) of 70 mg/kg/day. It also gave a CD50 [7] of 24 mg/kg/day, a CD90 [7] of 46 mg/kg/day and an ED50 [7] of 16 mg/kg/day. The ED90 [7] was 34 mg/kg/day, the IC50 (Plasmodium falciparum [3]) was 25 nM and the IC50 (Plasmodium falciparum [4]) was 21 nM. For the same compound, the Activity (Mus musculus [8]) was “Non-toxic”, the CD50 [1] was 3 mg/kg/day and the CD90 [1] was 9 mg/kg/day. For the same compound, the ED50 [1, 19] was 0.7 mg/kg/day, the ED90 [1, 20] was 8 mg/kg/day and the Activity (Mus musculus [9]) was “Non-toxic”.

Work on `C[C@H]1[C@H](OC(=O)CCC(=O)O)O[C@@H]2O[C@@]3(C)CC[C@H]4[C@H](C)CC[C@@H]1[C@@]24OO3` [ARTESUNATE] yielded a CD50 [5] of 2.5 mg/kg/day, a CD90 [5] of 7.5 mg/kg/day and an ED50 [5] of 0.3 mg/kg/day. It also gave an ED90 [5] of 0.8 mg/kg/day, an IC50 (Plasmodium falciparum [10]) of 72 nM and an IC50 (Plasmodium falciparum [2]; Plasmodium falciparum, FcM29) of 1.6 nM. For the same compound, the IC50 (Plasmodium falciparum [11]) was 6 nM, the CD50 [7] was 19 mg/kg/day and the CD90 [7] was 28 mg/kg/day. It also gave an ED50 [7] of 2.5 mg/kg/day, an ED90 [7] of 8 mg/kg/day and an IC50 (Plasmodium falciparum [12]) of 108 nM.

Work on `CC(C)C1=C[C@H]2OC3(CCC(NCCNc4ccnc5cc(Cl)ccc45)CC3)OO[C@@]2(C)CC1.O=C(O)CC(O)(CC(=O)O)C(=O)O` (stereo in doubt; form 5) yielded a CD50 [5] of over 10 mg/kg/day, a CD90 [5] of over 10 mg/kg/day and an ED50 [5] of 2.8 mg/kg/day. For the same compound, the ED90 [5] was 8 mg/kg/day, the IC50 (Plasmodium falciparum [10]) was 69 nM and the LD50 (Mus musculus [6]) was 70 mg/kg/day. The IC50 (Plasmodium falciparum [11]) was 28 nM, the CD50 [7] was over 25 mg/kg/day and the CD90 [7] was over 25 mg/kg/day. The ED50 [7] was 17 mg/kg/day, the ED90 [7] was 23 mg/kg/day and the IC50 (Plasmodium falciparum [4]) was 5 nM. It also gave an IC50 [13] of 3000 nM, an IC50 (Plasmodium falciparum [14]) of 18 nM and a CD50 [15] of 3 mg/kg/day. For the same compound, the CD90 [15] was 12 mg/kg/day, the ED50 [15] was 2 mg/kg/day and the ED90 [15] was 5 mg/kg/day. It also gave a CD50 [1] of 12 mg/kg/day, a CD90 [1] of over 20 mg/kg/day and an IC50 (Plasmodium falciparum [12]) of 67 nM. The IC50 (Plasmodium falciparum [16]) was 23 nM, the CD50 [17] was 22 mg/kg/day and the CD90 [17] was 24 mg/kg/day. For the same compound, the ED50 ([17]; Plasmodium yoelii, po) was 15 mg/kg/day, the ED90 ([17]; Plasmodium yoelii, po) was 23 mg/kg/day and the “Ratio IC50” value [18] was 130.

`CC(C)C1=C[C@H]2OC3(CCC(NCCNc4ccnc5cc(Cl)ccc45)CC3)OO[C@@]2(C)CC1` (stereo in doubt; form 4) gave an IC50 (Plasmodium falciparum [2]) of 19 nM and an IC50 (Plasmodium falciparum [4]) of 43 nM.

With `O=C1C(O)=C([C@H]2CC[C@H](c3ccc(Cl)cc3)CC2)C(=O)c2ccccc21` [ATOVAQUONE] the IC50 (Plasmodium falciparum [10]) was 24000 nM, the IC50 (Plasmodium falciparum [11]) was 4.6 nM and the IC50 (Plasmodium falciparum [12]) was 50400 nM.

`CC(C)C1=C[C@H]2OC3(CCC(NCCNc4ccnc5cc(Cl)ccc45)CC3)OO[C@@]2(C)CC1` (stereo in doubt; form 1) showed an IC50 (Plasmodium falciparum [2]) of 29 nM and an IC50 (Plasmodium falciparum [4]) of 49 nM.

`CO[C@H]1O[C@@H]2O[C@@]3(C)CC[C@H]4[C@H](C)CC[C@@H]([C@H]1C)[C@@]24OO3` showed an ED50 [1, 19] of 0.3 mg/kg/day and an ED90 [1, 20] of 0.7 mg/kg/day.

With `COc1cc(NC(C)CCCN)c2ncccc2c1` (stereo not given) [PRIMAQUINE] the IC50 (Plasmodium falciparum [10]) was 4580 nM, the IC50 (Plasmodium falciparum [11]) was 1320 nM and the IC50 (Plasmodium falciparum [12]) was 1540 nM.

With `CCN(CC)CCCC(C)Nc1ccnc2cc(Cl)ccc12` (stereo not given) [CHLOROQUINE] the IC50 [13] was 50000 nM, the CD50 [15] was 3 mg/kg/day and the CD90 [15] was 5 mg/kg/day. The ED50 [15] was 3 mg/kg/day and the ED90 [15] was 5 mg/kg/day.
